Source: ChEMBL document CHEMBL4196009, “Novel vitexin-inspired scaffold against leukemia” (Eur J Med Chem, 2018)

How the values were obtained:
KOPN-8 [1] = test: Cell cycle arrest in human KOPN8 cells assessed as accumulation at S phase at 2 uM after 24 hrs by propidium iodide staining-based flow cytometry (reference value: 66.56%); format: functional
KOPN-8 [2] = test: Induction of apoptosis in human KOPN8 cells assessed as viable cells at 2 uM after 24 hrs by Annexin V-FITC/propidium iodide staining-based flow cytometry (reference value: 85.2%); format: functional; conditions: KOPN-8, 24 h, read-out: Activity
KOPN-8 [3] = test: Cell cycle arrest in human KOPN8 cells assessed as accumulation at G0/G1 phase at 2 uM after 24 hrs by propidium iodide staining-based flow cytometry (reference value: 24.77%); format: functional
MDA-MB-231 [4] = test: Cell cycle arrest in human MDA-MB-231 cells assessed as accumulation at S phase at 2.5 uM after 24 hrs by propidium iodide staining-based flow cytometry (reference value: 20.15%); format: functional
SUP-B15 [5] = test: Induction of apoptosis in human SUP-B15 cells assessed as viable cells at 2 uM after 24 hrs by Annexin V-FITC/propidium iodide staining-based flow cytometry (reference value: 82.8%); format: functional; conditions: SUP-B15, 24 h, read-out: Activity
KOPN-8 [6] = test: Cell cycle arrest in human KOPN8 cells assessed as accumulation at G2/M phase at 2 uM after 24 hrs by propidium iodide staining-based flow cytometry (reference value: 9.67%); format: functional
MDA-MB-231 [7] = test: Cell cycle arrest in human MDA-MB-231 cells assessed as accumulation at G2/M phase at 2.5 uM after 24 hrs by propidium iodide staining-based flow cytometry (reference value: 9.38%); format: functional
SUP-B15 [8] = test: Induction of apoptosis in human SUP-B15 cells assessed as necrotic cells at 2 uM after 24 hrs by Annexin V-FITC/propidium iodide staining-based flow cytometry (reference value: 9.2%); format: functional
SUP-B15 [9] = test: Induction of apoptosis in human SUP-B15 cells assessed as early apoptotic cells at 2 uM after 24 hrs by Annexin V-FITC/propidium iodide staining-based flow cytometry (reference value: 0.1%); format: functional
SUP-B15 [10] = test: Induction of apoptosis in human SUP-B15 cells assessed as late apoptotic cells at 2 uM after 24 hrs by Annexin V-FITC/propidium iodide staining-based flow cytometry (reference value: 2.2%); format: functional
KOPN-8 [11] = test: Induction of apoptosis in human KOPN8 cells assessed as early apoptotic cells at 2 uM after 24 hrs by Annexin V-FITC/propidium iodide staining-based flow cytometry (reference value: 0.1%); format: functional
KOPN-8 [12] = test: Induction of apoptosis in human KOPN8 cells assessed as late apoptotic cells at 2 uM after 24 hrs by Annexin V-FITC/propidium iodide staining-based flow cytometry (reference value: 9.5%); format: functional
KOPN-8 [13] = test: Induction of apoptosis in human KOPN8 cells assessed as necrotic cells at 2 uM after 24 hrs by Annexin V-FITC/propidium iodide staining-based flow cytometry (reference value: 0.2%); format: functional
MDA-MB-231 [14] = test: Cell cycle arrest in human MDA-MB-231 cells assessed as accumulation at G0/G1 phase at 2.5 uM after 24 hrs by propidium iodide staining-based flow cytometry (reference value: 70.47%); format: functional
KOPN-8 [15] = test: Induction of apoptosis in human KOPN8 cells assessed as late apoptotic cells at 10 uM after 24 hrs by Annexin V-FITC/propidium iodide staining-based flow cytometry (reference value: 9.5%); format: functional
In short: (§1)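 KOPN-8 cells were treated for 24 h, with a DMSO vehicle control and a staurosporine positive control. Cells were stained with FITC-Annexin V and propidium iodide and analysed by flow cytometry. Quadrant gating separated viable, early apoptotic, late apoptotic (Q2) and necrotic populations.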

KOPN-8 [16] = test: Induction of apoptosis in human KOPN8 cells assessed as necrotic cells at 10 uM after 24 hrs by Annexin V-FITC/propidium iodide staining-based flow cytometry (reference value: 0.2%); format: functional; in short: as §1
KOPN-8 [17] = test: Cell cycle arrest in human KOPN8 cells assessed as accumulation at S phase at 10 uM after 24 hrs by propidium iodide staining-based flow cytometry (reference value: 66.56%); format: functional
In short: (§2)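 KOPN-8 cells treated 24 h alongside a DMSO vehicle and a staurosporine (2.0 µM) positive control. Apoptosis was scored by FITC Annexin V / propidium iodide flow cytometry with quadrant gating (early, late apoptotic). DNA content was measured by PI staining to give the percentage of cells in G0/G1, S and G2/M. Groups were compared by t-test; error bars are SD.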

SUP-B15 [18] = test: Induction of apoptosis in human SUP-B15 cells assessed as necrotic cells at 10 uM after 24 hrs by Annexin V-FITC/propidium iodide staining-based flow cytometry (reference value: 9.2%); format: functional
KOPN-8 [19] = test: Antiproliferative activity against human KOPN8 cells after 72 hrs by CelTiter-Glo assay; format: functional, cell-based; conditions: KOPN-8, 72 h
KOPN-8 [20] = test: Induction of apoptosis in human KOPN8 cells assessed as viable cells at 10 uM after 24 hrs by Annexin V-FITC/propidium iodide staining-based flow cytometry (reference value: 85.2%); format: functional; conditions: KOPN-8, 24 h, read-out: Activity; in short: as §1
SUP-B15 [21] = test: Antiproliferative activity against human SUP-B15 cells after 72 hrs by CelTiter-Glo assay; format: functional, cell-based; conditions: SUP-B15, 72 h
BJ = test: Antiproliferative activity against human BJ cells after 72 hrs by CelTiter-Glo assay; format: cell-based
SUP-B15 [22] = test: Induction of apoptosis in human SUP-B15 cells assessed as early apoptotic cells at 10 uM after 24 hrs by Annexin V-FITC/propidium iodide staining-based flow cytometry (reference value: 0.1%); format: functional
KOPN-8 [23] = test: Cell cycle arrest in human KOPN8 cells assessed as accumulation at G0/G1 phase at 10 uM after 24 hrs by propidium iodide staining-based flow cytometry (reference value: 24.77%); format: functional; in short: as §2
KOPN-8 [24] = test: Induction of apoptosis in human KOPN8 cells assessed as early apoptotic cells at 10 uM after 24 hrs by Annexin V-FITC/propidium iodide staining-based flow cytometry (reference value: 0.1%); format: functional; in short: as §2
SUP-B15 [25] = test: Induction of apoptosis in human SUP-B15 cells assessed as late apoptotic cells at 10 uM after 24 hrs by Annexin V-FITC/propidium iodide staining-based flow cytometry (reference value: 2.2%); format: functional
HepG2 = test: Antiproliferative activity against human HepG2 cells after 72 hrs by CelTiter-Glo assay; format: functional, cell-based; conditions: HepG2, 72 h
KOPN-8 [26] = test: Cell cycle arrest in human KOPN8 cells assessed as accumulation at G2/M phase at 10 uM after 24 hrs by propidium iodide staining-based flow cytometry (reference value: 9.67%); format: functional; in short: as §2
SEM cells = test: Antiproliferative activity against human SEM cells after 72 hrs by CelTiter-Glo assay; format: functional, cell-based
THLE-2 = test: Antiproliferative activity against human THLE2 cells after 72 hrs by CelTiter-Glo assay; format: cell-based; conditions: THLE-2, 72 h
SUP-B15 [27] = test: Induction of apoptosis in human SUP-B15 cells assessed as viable cells at 10 uM after 24 hrs by Annexin V-FITC/propidium iodide staining-based flow cytometry (reference value: 82.8%); format: functional; conditions: SUP-B15, 24 h, read-out: Activity
MDA-MB-231 [28] = test: Cell cycle arrest in human MDA-MB-231 cells assessed as accumulation at G0/G1 phase at 20 uM after 24 hrs by propidium iodide staining-based flow cytometry (reference value: 70.47%); format: functional
MDA-MB-231 [29] = test: Cell cycle arrest in human MDA-MB-231 cells assessed as accumulation at S phase at 20 uM after 24 hrs by propidium iodide staining-based flow cytometry (reference value: 20.15%); format: functional
MDA-MB-231 [30] = test: Cell cycle arrest in human MDA-MB-231 cells assessed as accumulation at G2/M phase at 20 uM after 24 hrs by propidium iodide staining-based flow cytometry (reference value: 9.38%); format: functional
UoC-B1 = test: Antiproliferative activity against human UOCB1 cells after 72 hrs by CelTiter-Glo assay; format: functional, cell-based; conditions: UoC-B1, 72 h

With CN[C@@H]1C[C@H]2O[C@@](C)([C@@H]1OC)n1c3ccccc3c3c4c(c5c6ccccc6n2c5c31)C(=O)NC4 [STAUROSPORINE] the Activity (KOPN-8 [1]) was 30.37%, the viability at 2 µM (KOPN-8 [2]) was 0.3% and the Activity (KOPN-8 [3]) was 49.55%. It also gave an Activity (MDA-MB-231 [4]) of 42.21%, a viability at 2 µM (SUP-B15 [5]) of 9.8% and an Activity (KOPN-8 [6]) of 20.08%. For the same compound, the Activity (MDA-MB-231 [7]) was 6.8%, the Activity (SUP-B15 [8]) was 39.4% and the Activity (SUP-B15 [9]) was 0.2%. For the same compound, the Activity (SUP-B15 [10]) was 44.2%, the Activity (KOPN-8 [11]) was 0.2% and the Activity (KOPN-8 [12]) was 74.4%. It also gave an Activity (KOPN-8 [13]) of 0.1% and an Activity (MDA-MB-231 [14]) of 50.99%.

COc1cc(OC)c2c(=O)cc(C(=O)N3CCN(C(=O)OC(C)(C)C)CC3)[nH]c2c1 was tested, and the Activity (KOPN-8 [15]) was 24.9%, the Activity (KOPN-8 [16]) was 0.5% and the Activity (KOPN-8 [17]) was 61.36%. The Activity (SUP-B15 [18]) was 11.3%, the EC50 (KOPN-8 [19]) was 6.73 µM and the viability at 10 µM (KOPN-8 [20]) was 63.7%. For the same compound, the EC50 (SUP-B15 [21]) was 3.98 µM, the EC50 (BJ) was 13.8 µM and the Activity (SUP-B15 [22]) was 0%. It also gave an Activity (KOPN-8 [23]) of 29.78%, an Activity (KOPN-8 [24]) of 0.2% and an Activity (SUP-B15 [25]) of 3.2%. For the same compound, the EC50 (HepG2) was 11.3 µM, the Activity (KOPN-8 [26]) was 8.86% and the EC50 (SEM cells) was 47 µM. The EC50 (THLE-2) was 299 µM and the viability at 10 µM (SUP-B15 [27]) was 77.7%.

Compound COc1ccc(-c2c(Br)c(=O)c3c(OC)cc(OC)cc3n2S(=O)(=O)c2ccc(OC)cc2)cc1 has an EC50 (KOPN-8 [19]) of 2.58 µM, an EC50 (SUP-B15 [21]) of 2.92 µM and an EC50 (BJ) of 49.7 µM. For the same compound, the Activity (MDA-MB-231 [28]) was 70.02%, the EC50 (HepG2) was greater than 20 µM and the EC50 (SEM cells) was 1.9 µM. The Activity (MDA-MB-231 [29]) was 18.2%, the Activity (MDA-MB-231 [30]) was 11.79% and the EC50 (THLE-2) was 69 µM.

With COC(=O)c1cc(=O)c2cc(NC(=O)Nc3ccc(Cl)c(C(F)(F)F)c3)ccc2[nH]1 the EC50 (UoC-B1) was greater than 6.35 µM, the Activity (KOPN-8 [15]) was 12.3% and the Activity (KOPN-8 [16]) was 0.3%. It also gave an Activity (KOPN-8 [17]) of 48.5%, an Activity (SUP-B15 [18]) of 16.4% and an EC50 (KOPN-8 [19]) greater than 6.35 µM. For the same compound, the viability at 10 µM (KOPN-8 [20]) was 80.7%, the EC50 (SUP-B15 [21]) was greater than 12.6 µM and the EC50 (BJ) was greater than 12.6 µM. For the same compound, the Activity (SUP-B15 [22]) was 0.1%, the Activity (KOPN-8 [23]) was 40.39% and the Activity (KOPN-8 [24]) was 0.1%. The Activity (SUP-B15 [25]) was 9.3%, the EC50 (HepG2) was greater than 6.35 µM and the Activity (KOPN-8 [26]) was 11.11%. It also gave an EC50 (SEM cells) greater than 6.35 µM and a viability at 10 µM (SUP-B15 [27]) of 65.5%.
